{"data": "Published values from different studies", "target": "Peripheral plasma membrane protein CASK (CASK, Homo sapiens, UniProt O14936)", "Residues used in one study (O14936 1-926)": "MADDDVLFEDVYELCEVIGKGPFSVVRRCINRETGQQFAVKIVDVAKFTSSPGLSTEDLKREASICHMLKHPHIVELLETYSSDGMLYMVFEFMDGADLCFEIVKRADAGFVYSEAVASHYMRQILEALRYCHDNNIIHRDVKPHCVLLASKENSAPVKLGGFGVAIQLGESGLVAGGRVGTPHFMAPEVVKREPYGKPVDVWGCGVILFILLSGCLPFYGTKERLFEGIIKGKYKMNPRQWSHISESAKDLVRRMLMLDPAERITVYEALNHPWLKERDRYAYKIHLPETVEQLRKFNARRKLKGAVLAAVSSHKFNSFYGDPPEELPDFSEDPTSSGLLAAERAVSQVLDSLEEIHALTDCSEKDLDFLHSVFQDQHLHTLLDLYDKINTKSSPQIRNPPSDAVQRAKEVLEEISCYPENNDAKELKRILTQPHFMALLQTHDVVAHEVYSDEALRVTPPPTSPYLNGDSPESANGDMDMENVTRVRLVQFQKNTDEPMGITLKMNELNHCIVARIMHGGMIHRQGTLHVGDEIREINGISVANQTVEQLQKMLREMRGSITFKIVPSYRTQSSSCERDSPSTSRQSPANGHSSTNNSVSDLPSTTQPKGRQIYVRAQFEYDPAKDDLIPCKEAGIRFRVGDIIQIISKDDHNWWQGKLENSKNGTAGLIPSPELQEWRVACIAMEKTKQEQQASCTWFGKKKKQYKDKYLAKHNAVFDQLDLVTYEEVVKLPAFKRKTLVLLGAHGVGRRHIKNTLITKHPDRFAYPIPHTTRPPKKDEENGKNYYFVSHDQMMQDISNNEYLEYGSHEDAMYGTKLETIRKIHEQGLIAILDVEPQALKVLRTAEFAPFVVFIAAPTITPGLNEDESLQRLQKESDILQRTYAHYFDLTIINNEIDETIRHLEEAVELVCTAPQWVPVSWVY", "note": "Each line is one published result; the experiments were not run side by side."}
{"Structure (SMILES)": "CNC(=O)[C@@H]1CC[C@@H](n2c(-c3ccc4cnccc4c3)nc3ccc(C(=O)NCc4cccc(C(N)=O)c4)cc32)C1", "effect on": "binding", "technique": "competition with immobilised ligand", "concentration": "1 µM", "remaining binding": "82%"}
{"Structure (SMILES)": "O=C(NCC1CCOCC1)c1n[nH]cc1NC(=O)c1c(F)cccc1F", "effect on": "binding", "technique": "competition with immobilised ligand", "concentration": "1 µM", "remaining binding": "61%"}
{"Structure (SMILES)": "O=C(c1ccc(Nc2ncc(Cl)c(-c3ccc(Cl)s3)n2)cc1)N1CCC(N2CCCC2)CC1", "effect on": "binding", "technique": "competition with immobilised ligand", "concentration": "1 µM", "remaining binding": "87%"}
{"Structure (SMILES)": "N#CC1(c2ccccn2)CCN(Cc2cc(C(=O)N3CCCC3)c(=O)n3ccccc23)CC1", "effect on": "cell-free assay", "technique": "competition with immobilised ligand", "concentration": "1 µM", "remaining binding": "100%"}
{"Structure (SMILES)": "c1cncc(-c2cccc(Nc3nccc(NC4CCCCC4)n3)c2)c1", "effect on": "binding", "technique": "competition with immobilised ligand", "concentration": "10 µM", "remaining binding": "76%"}
{"Structure (SMILES)": "C=CC(=O)N1CCC(C(=O)NCC(=O)N2CCN(c3nc(-c4cnc(N)nc4C(F)F)nc(N4CCOCC4)n3)CC2)CC1", "effect on": "binding", "technique": "competition with immobilised ligand", "concentration": "1 µM", "remaining binding": "69%"}
{"Structure (SMILES)": "FC(F)(F)c1ccc2c(c1)nc(-c1cccnc1)n2C1CC1", "effect on": "cell-free assay", "technique": "competition with immobilised ligand", "concentration": "1 µM", "remaining binding": "100%"}
{"Structure (SMILES)": "CC1CCCN1c1nccc(-c2cnn3ncccc23)n1 (stereo not drawn)", "effect on": "binding", "technique": "competition with immobilised ligand", "concentration": "1 µM", "remaining binding": "100%"}
{"Structure (SMILES)": "O=C(NCCCN1CCOCC1)c1ccc(Nc2ncc(Cl)c(-c3ccc(Cl)s3)n2)cc1", "effect on": "binding", "technique": "competition with immobilised ligand", "concentration": "1 µM", "remaining binding": "98%"}
{"Structure (SMILES)": "CN(CCCC(F)(F)F)c1nccc(-c2cnn3ncccc23)n1", "effect on": "binding", "concentration": "1 µM", "remaining binding": "100%"}
{"Structure (SMILES)": "CCN1CCN(Cc2ccc(C(=O)Nc3ccc(C)c(Oc4ccc5c(c4)CC(=O)N5)c3)cc2C(F)(F)F)CC1", "effect on": "binding", "technique": "competition with immobilised ligand", "concentration": "1 µM", "remaining binding": "100%"}
{"Structure (SMILES)": "C[C@@H](c1ccc(-n2cnc3c(N)ncnc32)cc1)N1CCc2nn(C)c(Cc3ccccc3)c2C1=O", "effect on": "binding", "technique": "competition with immobilised ligand", "concentration": "0.1 µM", "remaining binding": "80%"}
{"Structure (SMILES)": "O=C(Nc1cccnn1)N1CCC(=Cc2cccc(Oc3ccc(C(F)(F)F)cn3)c2)CC1", "effect on": "cell-free assay", "technique": "competition with immobilised ligand", "concentration": "1 µM", "remaining binding": "92%"}
{"Structure (SMILES)": "N[C@H]1CCN(c2nccc(-c3cnn4ncccc34)n2)C1", "effect on": "binding", "technique": "competition with immobilised ligand", "concentration": "1 µM", "remaining binding": "100%"}
{"Structure (SMILES)": "O=C(NCCCN1CCOCC1)c1ccc(Nc2nccc(-c3cc4ccccc4s3)n2)cc1", "effect on": "binding", "technique": "competition with immobilised ligand", "concentration": "1 µM", "remaining binding": "100%"}
{"Structure (SMILES)": "c1cnn2ncc(-c3ccnc(N4CCC45COC5)n3)c2c1", "effect on": "binding", "concentration": "1 µM", "remaining binding": "81%"}
{"Structure (SMILES)": "Cn1nc(C(F)(F)F)cc1-c1cnc(N2CCc3cc(S(=O)(=O)Nc4c(F)cc(Cl)cc4F)cc(N4CCCC4=O)c32)nc1", "effect on": "cell-free assay", "technique": "competition with immobilised ligand", "concentration": "1 µM", "remaining binding": "77%"}
{"Structure (SMILES)": "CN(c1nccc(-c2cnn3ncccc23)n1)C1CC1", "effect on": "binding", "concentration": "1 µM", "remaining binding": "100%"}
{"Structure (SMILES)": "Cc1c(NC(=O)c2cc(C(N)=O)nc3cc(F)ccc23)c(C(F)(F)F)nn1Cc1ccc(C#N)cc1", "effect on": "cell-free assay", "technique": "competition with immobilised ligand", "concentration": "1 µM", "remaining binding": "71%"}
{"Structure (SMILES)": "C[C@H]1CCN(c2nccc(-c3cnn4ncccc34)n2)C1", "effect on": "binding", "concentration": "1 µM", "remaining binding": "74%"}
{"Structure (SMILES)": "Cc1nc(C2CCN(C(=O)c3ccc(OC(F)(F)F)cc3N)CC2)c2ncc(N3CCN(C)CC3)cc2n1", "effect on": "cell-free assay", "technique": "competition with immobilised ligand", "concentration": "1 µM", "remaining binding": "87%"}
